Data set [1] has as its system Trypanosoma cruzi. Kind of data set: Antiprotozoal activity against Trypanosoma cruzi Y in vero cells. Type of data set: functional, organism-based.
Data set [2] deals with Trypanosoma cruzi. In words: Reduction of Trypanosoma cruzi Y amastigotes infection in Vero cells at 25 uM after 48 hrs. Type of data set: functional. Further details: scale not given: the % may be the effect or the level left. Put shortly:
(§1)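 Vero cells on glass slides in DMEM with 5% FBS at 37 °C, 5% CO2 were infected with culture-derived trypomastigotes at 1:10 cell:parasite for 6 h. Non-adherent parasites were washed off, and cells were treated for 48 h. Slides were methanol-fixed and Giemsa-stained, and 500 random cells were examined at 1000× for infection rate. Values are the mean of two experiments.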

Data set [3] can be described thus: Cytotoxicity against Vero cells by MTT assay. Type of data set: cell-based. The following applies: African green monkey. Put shortly:
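Vero cells were exposed to compounds for 72 h at 37 °C, then incubated with MTT for 4 h. Formazan was dissolved in DMSO and read at 540 nm. CC50 was derived by linear regression, with ANOVA and Dunnett's test.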
Background: Tetrazolium assays rely on reduction of a dye to a coloured formazan, in cell work by metabolically active cells.

In data set [4] the test system is Leishmania chagasi. In words: Antiprotozoal activity against Leishmania chagasi PP75 in vero cells. It counts as functional, organism-based.
Data set [5] deals with Leishmania amazonensis. Kind of data set: Antiprotozoal activity against Leishmania amazonensis 575 in vero cells. Type of data set: functional, organism-based. The following applies: promastigotes, in the assay text read “promastigotes” for “in vero cells”. The essentials:
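Axenic growth assay: L. amazonensis 575 promastigotes were grown in Schneider's medium with 5% heat-inactivated FBS, and T. cruzi Y epimastigotes in LIT medium with 10% FBS. Parasites at 1 × 10^6 cells/ml were exposed to 0.2–100 µM for 72 h at 28 °C. Survivors were counted in a Neubauer chamber. Three experiments were run in triplicate, and IC50 was derived by linear regression.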

Data set [6] has as its system Trypanosoma cruzi. In words: Reduction of Trypanosoma cruzi Y amastigotes infection in Vero cells at 1 uM after 48 hrs. It counts as functional. Further details: scale not given: the % may be the effect or the level left. The essentials: as §1
Data set [7] relates to Leishmania amazonensis. Kind of data set: Reduction of Leishmania amazonensis 575 infection in mouse peritoneal macrophage at 1 uM after 48 hrs. More on the design: scale not given: the % may be the effect or the level left. Type of data set: functional. Put shortly:
(§2)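 Peritoneal macrophages from female albino Swiss mice were grown on glass slides in DMEM with 20% heat-inactivated FBS at 37 °C, 5% CO2. Cells were infected with L. amazonensis promastigotes at 1:10 cell:parasite for 4 h, then treated for 48 h. Slides were methanol-fixed and Giemsa-stained, and 500 random cells were scored for infection rate. Values are the mean of two experiments.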

The subject of data set [8] is Trypanosoma cruzi. Kind of data set: Reduction of Trypanosoma cruzi Y amastigotes infection in Vero cells at 5 uM after 48 hrs. It counts as functional. Further details: scale not given: the % may be the effect or the level left. Put shortly: as §1
Data set [9] has as its system Leishmania amazonensis. In words: Reduction of Leishmania amazonensis 575 infection in mouse peritoneal macrophage at 5 uM after 48 hrs. It counts as functional. Further details: scale not given: the % may be the effect or the level left. Put shortly: as §2
The subject of data set [10] is Leishmania amazonensis. Kind of data set: Reduction of Leishmania amazonensis 575 infection in mouse peritoneal macrophage at 25 uM after 48 hrs. Type of data set: functional. More on the design: scale not given: the % may be the effect or the level left. Put shortly: as §2
For data set [11], the system named is Leishmania amazonensis. In words: Reduction of Leishmania amazonensis 575 amastigotes infection in mouse peritoneal macrophage at 10 uM after 48 hrs. It counts as functional. More on the design: scale not given: the % may be the effect or the level left. Put shortly:
as §2

This passage reports IC50, Activity and CC50 results from ChEMBL document CHEMBL1137540, “Synthesis and in vitro evaluation of leishmanicidal and trypanocidal activities of N-quinolin-8-yl-arylsulfonamides” (Bioorg Med Chem, 2007).

Broadly, the IC50 is the concentration needed to halve the response being measured. The term CC50 denotes the concentration giving 50% cytotoxicity. In turn, `O=C(Cn1ccnc1[N+](=O)[O-])NCc1ccccc1` [BENZNIDAZOLE] came in with an IC50 in data set [1] of 14.6 µM. Also, the Activity in data set [2] is given as 92%. In data set [3], the CC50 is above 1000 µM.
In the case of `O=S(=O)(Nc1cccc2cccnc12)c1cc(F)cc(F)c1`, the IC50 in data set [4] was 0.45 µM; in data set [1], above 100 µM; in [5], 2.12 µM. For the same compound, in data set [3], the CC50 came to 66.3 µM.
Turning to `O=S(=O)(Nc1cccc2cccnc12)c1cnc(Cl)c(Br)c1`, the values for the IC50 in [4], in data set [1] and in data set [5] were 0.56 µM, 31.8 µM and 2.25 µM, respectively. In addition, the Activity in data set [6] came to 78.6%; in data set [7], 52%; in data set [8], 85.2%; in [2], 96.4%; in data set [9] it was 67.1%; in data set [10] it was 84.8%. This compound also displayed a CC50 in data set [3] of 67.4 µM.
As to `O=S(=O)(Nc1cccc2cccnc12)c1cc(Br)c(Br)s1`, the IC50 in data set [4] is 0.53 µM; in data set [1], above 100 µM; in data set [5], 2.85 µM. The compound also showed a CC50 in data set [3] of 68.7 µM.
For `O=S(=O)(Nc1cccc2cccnc12)c1ccc(F)cc1`, the IC50 in data set [4], in [1] and in data set [5] was above 100 µM in each case.
As to `CCCc1ccc(S(=O)(=O)Nc2c(Br)cc(Br)c3cccnc23)cc1`, the half-maximal inhibitory concentration (IC50) in data set [4], in data set [1] and in data set [5] was above 100 µM each time.
As for `O=[N+]([O-])c1ccc(S(=O)(=O)Nc2cccc3cccnc23)cc1`, the IC50 in data set [4], in [1] and in data set [5] was above 100 µM in each case.
In the case of `CCCc1ccc(S(=O)(=O)Nc2cc(OC)cc3ccc(C)nc23)cc1`, the IC50 in data set [4], in [1] and in data set [5] was above 100 µM throughout.
On to `CN(C)c1cccc2c(S(=O)(=O)Nc3cccc4cccnc34)cccc12`, for which the IC50 was 3.53 µM in data set [4], above 100 µM in data set [1] and 7.18 µM in data set [5]. The Activity in data set [7] was 25.7%; in data set [9] it was 48.2%; in [10], “Toxic”. Further, it took 84.2 µM to reach half-maximal cytotoxicity in [3] (CC50).
Regarding `O=S(=O)(Nc1cccc2cccnc12)c1ccc(Br)cc1`, the concentration for half-maximal inhibition (IC50) in data set [4] was 2.99 µM; in data set [1], above 100 µM; in data set [5] it was 4.94 µM. Also, the CC50 in data set [3] came to 88.7 µM.
For `O=S(=O)(Nc1cccc2cccnc12)c1ccc(-c2ccccc2)cc1`, the IC50 in [4] was 2.18 µM; in data set [1], above 100 µM; in data set [5] it was 6.27 µM. Besides, the Activity was 60% in data set [7], 72.3% in data set [9] and 82.1% in data set [10]. The same compound yielded a CC50 in data set [3] of 245 µM.
As to `CCCc1ccc(S(=O)(=O)Nc2cccc3cccnc23)cc1`, the IC50 in data set [4] is 14 µM; in data set [1], above 100 µM; in data set [5], 14.5 µM. Moreover, the Activity in data set [7] came to 18.7%; in data set [9], 52.2%; in data set [10], 63.7%. In data set [3], the CC50 was 64.4 µM.
Take `C[C@@H]1[C@H](O)[C@@H](C)/C=C/C=C/C=C/C=C/C=C/C=C/C=C/[C@H](O[C@@H]2O[C@H](C)[C@@H](O)[C@H](N)[C@@H]2O)C[C@@H]2O[C@](O)(C[C@@H](O)C[C@@H](O)[C@H](O)CC[C@@H](O)C[C@@H](O)CC(=O)O[C@H]1C)C[C@H](O)[C@H]2C(=O)O` [AMPHOTERICIN B]: the IC50 in data set [4] turned out to be 0.25 µM; in data set [5], 0.31 µM. The compound also yielded an Activity in data set [11] of 97%. The CC50 in [3] stood at 98.4 µM.
For `CC(C)c1cc(C(C)C)c(S(=O)(=O)Nc2cccc3cccnc23)c(C(C)C)c1`, the IC50 in data set [4], in [1] and in data set [5] was above 100 µM in each case.
